Measurements taken from article PMC5034689 (Molecular Metabolism, 2016).

What was measured:
3T3L1 adipocytes = assay: Glycerol assay for lipolysis in adipocytes; format: cell-based; conditions: TNP 1 μM, isoproterenol 10 μM
Outline: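 3T3-L1 preadipocytes were differentiated for 7 days. Adipocytes were pretreated 4 h with DMSO or 1 μM test compound in DMEM with 0.5% fatty-acid-free BSA. Medium was then replaced, with or without isoproterenol (10 μM), and compound was kept on throughout. Glycerol released into the medium was measured with a commercial kit.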

chow-fed male mice = assay: Long-term TNP treatment on fertility of chow-fed male mice; format: in vivo; conditions: 10 mg/kg BW daily for 15 weeks, chow-fed WT
Outline: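 Six-week-old chow-fed male mice were injected daily with 10 mg/kg test compound for 4 weeks. They were then used for breeding while injections continued another 11 weeks (15 weeks total). Each male took part in 4 rounds of harem breeding, the last after 14 weeks of treatment.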

IP3-3K = conditions: PC12 cells, enhances neurite outgrowth; cited from earlier work
lean/CD-fed mice = assay: Single dose of TNP in chow; format: in vivo; conditions: single dose 20 mg/kg BW
Outline: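 Chow-fed lean or DIO mice (n = 4/group) received one 20 mg/kg injection, were fasted 5 h, then given GTT (glucose 2 g/kg i.p., tail-vein glucometer from time 0). Mice were then sacrificed for tissues and cardiac-puncture serum. Insulin was measured by ultra-sensitive ELISA and TAG by a metabolic core. Akt S473 was immunoblotted (T308 also in IWAT), with densitometry n = 3.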

DIO mice = assay: Long-term TNP treatment of DIO mice at thermoneutral temperature; format: in vivo
Outline: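 Following the initial phase, vehicle or test compound was injected for another 8 weeks, n = 6/group. Body weight was recorded weekly. ITT was done at week 4: 5 h fast, human insulin 0.75 U/kg i.p., tail-vein glucometer. At 8 weeks, mice were sacrificed after a 5 h fast. Cardiac-puncture serum was assayed for cholesterol and HDL by a metabolic core.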

DIO WT mice = assay: Long-term TNP for reversal of DIO in WT mice; format: in vivo
Outline: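 Inbred IP6K1-KO mice (seventh generation) and WT littermates, n = 4/group, received HFD for 8 weeks, then daily injections (10 mg/kg) with continued HFD for 10 weeks. GTT was done at week 5: 5 h fast, glucose 2 g/kg i.p., tail-vein glucometer readings including time 0. After 10 weeks, fat, lean and fluid masses were measured by LF-NMR, and mice were sacrificed after a 5 h fast.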

CYP2D6 = CYP2D6 (Homo sapiens, UniProt P10635); assay: CYP450 inhibition in human hepatic microsomes, CYP2D6; format: in vitro ADME; conditions: liver microsomes, probe bufuralol (hydroxylation to 4′-hydroxybufuralol)
Chain of CYP2D6 (P10635 whole entry): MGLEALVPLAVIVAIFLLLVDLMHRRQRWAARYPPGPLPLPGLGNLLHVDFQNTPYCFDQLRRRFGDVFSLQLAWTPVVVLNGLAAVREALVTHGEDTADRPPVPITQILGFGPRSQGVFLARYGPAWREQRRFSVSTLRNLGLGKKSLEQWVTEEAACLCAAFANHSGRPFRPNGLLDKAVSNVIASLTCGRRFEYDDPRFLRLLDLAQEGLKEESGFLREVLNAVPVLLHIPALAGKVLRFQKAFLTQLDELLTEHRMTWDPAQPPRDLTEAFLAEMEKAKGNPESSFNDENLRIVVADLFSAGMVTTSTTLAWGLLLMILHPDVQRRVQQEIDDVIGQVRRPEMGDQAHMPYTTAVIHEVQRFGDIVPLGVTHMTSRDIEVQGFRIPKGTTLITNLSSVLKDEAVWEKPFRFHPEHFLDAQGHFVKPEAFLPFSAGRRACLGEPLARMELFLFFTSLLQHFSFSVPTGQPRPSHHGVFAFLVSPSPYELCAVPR

HFD-fed mice = assay: Long-term TNP for protection against DIO; format: in vivo, C57BL6 mice
Outline: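 Male C57BL6 mice, chow-fed to 2 months of age, started HFD together with daily injections (10 mg/kg; vehicle DMSO:Tween 80:water 1:1:8) for 10 weeks, n = 6/group, 23 °C. Body weight was recorded weekly. In week 5, CLAMS ran 36 h acclimatization then 48 h of VO2, VCO2 and locomotor recording. RER = VCO2/VO2, and EE was normalized to lean mass. Week-7 food intake was measured by BioDAQ (2 days acclimatization, 4 days recorded).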

[1] = 10 mg/kg BW daily, 10 weeks, WT
[2] = 10 mg/kg BW daily, 10 weeks, WT, vs vehicle
[3] = after 5 weeks of TNP treatment, WT
[4] = 10 mg/kg BW daily, 5th week, CLAMS

- Sterility of males (chow-fed male mice): do not display sterility
- Testis morphology (DIO WT mice; 10 mg/kg BW daily, 10 weeks, DIO mice): unaltered
- Histological morphology and weight of heart and kidney (DIO WT mice; 10 mg/kg BW daily, 10 weeks, vs vehicle): similar
- CA1 neuronal density (DIO WT mice; long-term TNP treatment, WT and IP6K1-KO mice, stereological analysis): did not significantly alter
- inhibition at 10 μM (CYP2D6): 76%
SMILES: O=[N+]([O-])c1ccc(CNc2nc(NCc3cccc(C(F)(F)F)c3)nc3[nH]cnc23)cc1 [TNP, N6-(4-nitrobenzyl)-N2-(3-(trifluoromethyl)benzyl)-9H-purine-2,6-diamine]
- Basal or isoproterenol induced lipolysis (glycerol release) (3T3L1 adipocytes): does not influence
- Concentrations at which TNP inhibits IP3-3K (IP3-3K): 20 to 40 µM
- Akt phosphorylation at S473 in liver and EWAT (lean/CD-fed mice): does not alter
- Glucose disposal (GTT) (lean/CD-fed mice): does not influence
- Glucose disposal following exogenous insulin treatment (ITT) (DIO mice; 30 °C, after 4-weeks of TNP injection): significantly improved
- Average decrease in body weight (DIO mice; 30 °C, after 8-weeks of injection): ~0.7 g
- Serum levels of total cholesterol and HDL (DIO mice; thermoneutral temperature): unaltered at thermoneutral temperature
- Serum insulin level (DIO WT mice; 10 mg/kg BW daily, 10 weeks, HFD-fed WT): reduces serum insulin level
- Serum cholesterol level (DIO WT mice; [1]): reduces serum cholesterol level
- UCP1 expression (DIO WT mice; [1]): enhances UCP1 expression
- Liver weight (DIO WT mice; [2]): substantially less
- Total fat mass (QNMR) (DIO WT mice; [2]): significantly less
- Reduction in body weight vs vehicle (DIO WT mice; 10 mg/kg BW daily, after 10-week of treatment, WT): ~10 g
- Body weight (DIO WT mice; 10 mg/kg BW daily, after 10 weeks of injection, DIO WT): 36.9 g
- Fasting blood glucose (DIO WT mice; [3]): reduces fasting blood glucose
- Glucose disposal (GTT) (DIO WT mice; [3]): enhances glucose disposal
- Lean mass (HFD-fed mice; 10 mg/kg BW daily): unaltered
- Average RER (HFD-fed mice; [4]): unaltered
- Average activity (HFD-fed mice; [4]): unaltered
- Energy expenditure (EE) (HFD-fed mice; [4]): higher EE especially during nighttime
- VO2 consumption (HFD-fed mice; [4]): higher VO2 consumption
- Daily energy intake (HFD-fed mice; 10 mg/kg BW daily, 7th week, vs vehicle): similar
- Glucose disposal following glucose (GTT) and insulin injections (ITT) (HFD-fed mice; 10 mg/kg BW daily, 8th and 9th week): efficient glucose disposals
- Body weight gain (HFD-fed mice; 10 mg/kg BW daily, after 10 weeks (injection stopped)): 2.9 g
- Body weight (HFD-fed mice; 10 mg/kg BW daily, after 10 weeks of HFD and TNP): 27.8 g
- Glucose disposal following glucose injection (GTT) (HFD-fed mice; 2 weeks after TNP withdrawal): efficient glucose disposal
- Body weight gain (HFD-fed mice; 18-week, eight weeks after TNP withdrawal): 19.3 g
- Body weight (HFD-fed mice; 18-week, eight weeks after TNP withdrawal, HFD continued): 44.3 g
- Glucose tolerance (GTT) (HFD-fed mice; four weeks after TNP withdrawal): become glucose intolerant
- Body weight (HFD-fed mice; onset of the experiment (before treatment)): 24.9 g
- Weight gain during the withdrawal period (HFD-fed mice; weeks 10 to 18, TNP-withdrawn mice): 16.4 g
